We go through 36 compounds from ChEMBL document CHEMBL3813621, “Structure-Activity Relationship Studies of Isomeric 2,4-Diaminoquinazolines on β-Amyloid Aggregation Kinetics” (ACS Med Chem Lett, 2016).

For orientation: IC50 means the concentration needed to halve the response being measured.

Structures are written as SMILES. Active and inactive are the calls of the source. No cut-off for these calls is given here. A value given as a limit tells only on which side of the number the result lay.

In experiment [1] the target is T1, Amyloid-beta precursor protein (Homo sapiens, UniProt P05067). Description: Inhibition of self-induced amyloid beta 42 (unknown origin) aggregation measured for 24 hrs by thioflavin T-based fluorescence spectroscopic analysis.
For experiment [2], the target named is T1, Amyloid-beta precursor protein. The experiment can be described thus: Inhibition of self-induced amyloid beta 40 (unknown origin) aggregation measured for 24 hrs by thioflavin T-based fluorescence spectroscopic analysis.
The target is the same in experiment [3]. Description: Potency index, ratio of curcumin IC50 for amyloid beta 40 (unknown origin) aggregation to compound IC50 for amyloid beta 40 (unknown origin) aggregation.
The target is the same in experiment [4]. The experiment can be described thus: Inhibition of amyloid beta 40 (unknown origin) aggregation at 25 uM after 24 hrs by transmission electron microscopy. In outline: (§1)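 Aβ40 or Aβ42 at 25 μM, alone or with 25 μM compound, incubated 24 h at 37 °C in phosphate buffer pH 7.4; fibril and aggregate morphology then imaged by transmission electron microscopy.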

Experiment [5] shares this target. Description: Inhibition of amyloid beta 42 (unknown origin) aggregation at 25 uM after 24 hrs by transmission electron microscopy. In outline:
as §1

For experiment [6] the target is unchanged. Description: Inhibition of amyloid beta 42 (unknown origin) aggregation assessed as time at which fluorescence intensity reaches the midpoint between pre and post aggregation baseline growth phase at 25 uM measured for 24 hrs by thioflavin T-based fluorescence spectroscopic analysis. In outline:
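Aβ42 at 5 μM with compound at 25 μM in phosphate buffer pH 7.4, 37 °C, followed 24 h by ThT fluorescence (ex 440/em 490 nm). t50 taken as the time at which fluorescence reaches the midpoint between pre- and postaggregation baselines of the growth phase. Three independent experiments in triplicate.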

Experiment [7] shares this target. Description: Inhibition of nucleation-dependent amyloid beta 40 (unknown origin) aggregation at 1 to 25 uM measured for 24 hrs by thioflavin T-based fluorescence spectroscopic analysis. In outline: (§2)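 Aβ peptide at 5 μM incubated with test compound (1, 5 or 25 μM) in phosphate buffer pH 7.4 at 37 °C for 24 h; aggregation monitored by ThT fluorescence (excitation 440 nm, emission 490 nm). IC50 calculated from ThT signal; mean of triplicate readings from three independent experiments.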

For experiment [8] the target is unchanged. The experiment can be described thus: Induction of self-induced amyloid beta 42 (unknown origin) aggregation measured for 24 hrs by thioflavin T-based fluorescence spectroscopic analysis. In outline:
as §2

Experiment [9] shares this target. The experiment can be described thus: Induction of self-induced amyloid beta 40 (unknown origin) aggregation measured for 24 hrs by thioflavin T-based fluorescence spectroscopic analysis. In outline:
as §2

Experiment [10] shares this target. The experiment can be described thus: Potency index, ratio of curcumin IC50 for amyloid beta 42 (unknown origin) aggregation to compound IC50 for amyloid beta 42 (unknown origin) aggregation.

T1 sequence (P05067 whole entry): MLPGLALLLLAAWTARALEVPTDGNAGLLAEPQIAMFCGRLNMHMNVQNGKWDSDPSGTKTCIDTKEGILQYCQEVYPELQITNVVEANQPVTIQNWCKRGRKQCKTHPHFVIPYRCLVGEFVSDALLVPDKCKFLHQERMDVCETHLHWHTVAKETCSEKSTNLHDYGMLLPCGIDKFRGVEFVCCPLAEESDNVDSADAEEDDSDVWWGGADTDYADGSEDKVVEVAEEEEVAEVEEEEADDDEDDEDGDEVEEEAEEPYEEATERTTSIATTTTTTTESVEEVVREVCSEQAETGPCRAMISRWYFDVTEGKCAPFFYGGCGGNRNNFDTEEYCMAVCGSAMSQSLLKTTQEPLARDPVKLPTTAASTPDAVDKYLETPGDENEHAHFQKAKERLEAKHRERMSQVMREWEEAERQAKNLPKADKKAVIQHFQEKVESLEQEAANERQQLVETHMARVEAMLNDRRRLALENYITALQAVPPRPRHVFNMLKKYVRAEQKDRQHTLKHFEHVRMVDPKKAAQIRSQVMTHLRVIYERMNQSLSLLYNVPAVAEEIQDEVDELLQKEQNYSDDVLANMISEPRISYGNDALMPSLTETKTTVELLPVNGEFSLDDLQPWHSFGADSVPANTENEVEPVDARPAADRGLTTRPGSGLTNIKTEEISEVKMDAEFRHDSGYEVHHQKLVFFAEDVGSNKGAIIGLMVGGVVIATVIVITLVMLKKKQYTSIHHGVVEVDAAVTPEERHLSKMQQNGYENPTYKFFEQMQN

As to `CC(C)Nc1nc(N)c2ccccc2n1`, the IC50 in [1] (read-out: IC50) and in [2] was greater than 25 µM in each case.

Consider `Nc1nc(NCc2ccc(Cl)cc2)nc2ccccc12`, for which the results for the IC50 in [1] (read-out: IC50) and in [2] were 8.1 µM and 0.93 µM, respectively.

For the compound `Nc1nc(NCc2ccc(Cl)cc2)c2ccccc2n1`, the half-inhibitory concentration (IC50) in experiment [1] (read-out: IC50) is greater than 25 µM; in experiment [2] it was 0.62 µM. In addition, the Ratio IC50 in [3] stood at 2.4.

Regarding `Cc1ccc(CNc2nc(N)nc3ccccc23)cc1`, the IC50 was greater than 25 µM in experiment [1] (read-out: IC50) and 3.9 µM in experiment [2].

As to `Nc1nc(NCc2ccccc2)c2ccccc2n1`, the IC50 in experiment [1] (read-out: IC50) was greater than 25 µM; in experiment [2] it was 4.8 µM.

For the compound `Nc1nc(NCc2cccc(C(F)(F)F)c2)nc2ccccc12`, the IC50 in [1] (read-out: IC50) was 13.8 µM; in [2], 12.5 µM.

Take `CCCNc1nc(N)nc2ccccc12`: the IC50 entry in [1] is “Not Active”; in [2], 14.9 µM.

As for `Cc1cccc(CNc2nc(N)nc3ccccc23)c1`, the IC50 was greater than 25 µM in experiment [1] (read-out: IC50) and 3.6 µM in experiment [2].

As for `Nc1nc(NCc2ccc(Br)cc2)c2ccccc2n1`, the inhibition result in experiment [4], in experiment [5] and in experiment [7] was “Active” in each case. Besides, the IC50 in [1] (read-out: IC50) stood at 14.8 µM; in [2], 0.08 µM. Also, the TIME in experiment [6] amounted to 3.5 h. In experiment [3], the Ratio IC50 amounted to 18.

For the compound `Nc1nc(NCc2cccc(F)c2)nc2ccccc12`, the IC50 in experiment [1] (read-out: IC50) was determined as 14.7 µM; in [2], 11.3 µM.

Take `Nc1nc(NCC2CCCCC2)nc2ccccc12`: the IC50 in experiment [1] (read-out: IC50) and in experiment [2] was greater than 25 µM each time.

For `Nc1nc(NCC2CCCCC2)c2ccccc2n1`, the IC50 in [1] (read-out: IC50) is greater than 25 µM; in experiment [2], 13.6 µM.

Turning to `O=S(=O)(O)c1cc(S(=O)(=O)O)c2c(/N=N/c3ccccc3)c(O)ccc2c1` [ORANGE G SODIUM], the figures for the IC50 in experiment [1] (read-out: IC50) and in experiment [2] were 8.7 µM and 3 µM, respectively.

On to `Nc1nc(NCCc2ccccc2)nc2ccccc12`, for which the IC50 in experiment [1] (read-out: IC50) was greater than 25 µM; in experiment [2] it was 14.9 µM.

For the compound `Nc1nc(NCc2cccc(Cl)c2)nc2ccccc12`, the values for the IC50 in [1] (read-out: IC50) and in experiment [2] were 13.4 µM and 5.9 µM, respectively.

`Nc1nc(NCc2ccc(F)cc2)c2ccccc2n1`: the half-maximal inhibitory concentration (IC50) in experiment [1] (read-out: IC50) is greater than 25 µM; in experiment [2], 3.1 µM.

In the case of `COc1cccc(CNc2nc(N)c3ccccc3n2)c1`, the concentration for half-maximal inhibition (IC50) in experiment [1] (read-out: IC50) and in [2] was greater than 25 µM each time.

Regarding `COc1ccc(CNc2nc(N)nc3ccccc23)cc1`, the IC50 in experiment [1] (read-out: IC50) was greater than 25 µM; in experiment [2], 1.1 µM.

For `Nc1nc(N)c2ccccc2n1`, the outcome in experiment [8] and in experiment [9] was Active.

Take `COc1ccc(CNc2nc(N)c3ccccc3n2)cc1`: the IC50 in experiment [1] (read-out: IC50) was greater than 25 µM; in experiment [2], 6.8 µM.

Take `Nc1nc(NCc2ccc(F)cc2)nc2ccccc12`: the IC50 in experiment [1] (read-out: IC50) and in experiment [2] was greater than 25 µM in each case.

Turning to `Nc1nc(NCc2cccc(F)c2)c2ccccc2n1`, the results for the IC50 in experiment [1] (read-out: IC50) and in experiment [2] were greater than 25 µM and 2.8 µM, respectively.

Turning to `CC(C)Nc1nc(N)nc2ccccc12`, the IC50 result was “Not Active” in [1] and 10.2 µM in [2].

Take `Nc1nc(NCc2ccc(C(F)(F)F)cc2)nc2ccccc12`: the figures for the IC50 in experiment [1] (read-out: IC50) and in [2] were 5.3 µM and 2.3 µM, respectively.

On to `Nc1nc(NCc2cccc(Cl)c2)c2ccccc2n1`, for which the values for the IC50 in experiment [1] (read-out: IC50) and in [2] were greater than 25 µM and 1.9 µM, respectively.

Take `Nc1nc(NCc2ccc(C(F)(F)F)cc2)c2ccccc2n1`: the IC50 in experiment [1] (read-out: IC50) is greater than 25 µM; in experiment [2] it was 1.9 µM.

Regarding `CCCNc1nc(N)c2ccccc2n1`, the IC50 in experiment [1] (read-out: IC50) and in [2] was greater than 25 µM each time.

As to `Nc1nc(NCc2ccc(Br)cc2)nc2ccccc12`, the inhibition entry in [4], in experiment [5] and in experiment [6] was “Active” throughout. Moreover, the inhibition entry in experiment [1] and in [2] was “Dose-dependent effect” throughout. Also, the IC50 in experiment [1] (read-out: IC50) and in experiment [2] was 1.7 µM in each case. In addition, the Ratio IC50 in experiment [10] came out at 1.8.

As for `Nc1nc(NCc2ccccc2)nc2ccccc12`, the results for the IC50 in experiment [1] (read-out: IC50) and in [2] were 8.4 µM and 2.2 µM, respectively.

Consider `Cc1ccc(CNc2nc(N)c3ccccc3n2)cc1`, for which the IC50 in experiment [1] (read-out: IC50) amounted to 22.5 µM; in experiment [2], 13.1 µM.

Turning to `COc1cccc(CNc2nc(N)nc3ccccc23)c1`, the results for the IC50 entry in [1] and in experiment [2] were “Not Active” and 20.6 µM, respectively.

With `Nc1nc(NCc2cccc(Br)c2)c2ccccc2n1`, the IC50 was 22.3 µM in experiment [1] (read-out: IC50) and 0.58 µM in [2]. Besides, the TIME in experiment [6] was found to be 2.6 h. Besides, in experiment [7], the inhibition entry is “Active”.

`Nc1nc(NCCc2ccccc2)c2ccccc2n1`: the IC50 in experiment [1] (read-out: IC50) was greater than 25 µM; in [2] it was 7.8 µM.

Take `Cc1cccc(CNc2nc(N)c3ccccc3n2)c1`: the IC50 in [1] (read-out: IC50) and in [2] was greater than 25 µM throughout.

Take `Nc1nc(NCc2cccc(Br)c2)nc2ccccc12`: the inhibition entry in experiment [1] and in experiment [2] was “Dose-dependent effect” each time. Besides, the figures for the half-maximal inhibitory concentration (IC50) in [1] (read-out: IC50) and in experiment [2] were 2.7 µM and 1.5 µM, respectively. In experiment [6], the TIME turned out to be 6 h.

Consider `Nc1nc(NCc2cccc(C(F)(F)F)c2)c2ccccc2n1`, for which the IC50 in [1] (read-out: IC50) was 21 µM; in experiment [2], 3.5 µM.
